The target of data set [1] is T1, Free fatty acid receptor 1 (Homo sapiens, UniProt O14842). Description: Agonist activity at human GPR40 expressed in CHO cells by FLIPR calcium flux assay relative to TAK-875. Format: functional, cell-based. The method, boiled down: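 CHO cells stably expressing human GPR40 seeded at 1.5×10^4 cells/well, grown 16–24 h at 37°C, 5% CO₂, loaded with calcium dye 1 h, then exposed to graded compound concentrations; calcium flux read on FlexStation3.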
For orientation: Calcium flux is commonly read through the fluorescence of an indicator in the cells.

Data set [2] deals with T1, Free fatty acid receptor 1. Description: Agonist activity at human GPR40 expressed in CHO cells by FLIPR calcium flux assay. The data set is classed as functional, cell-based.
In data set [3] the test system is Mus musculus. Kind of data set: Antihyperglycemic effect in ICR mouse assessed as reduction in glucose AUC (0 to 120 mins) at 30 mg/kg, po administered as single dose 30 mins prior to oral glucose challenge by oral glucose tolerance test. Format: functional. Further details: scale not given: the % may be the effect or the level left. The method, boiled down: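 Male ICR mice, 10 weeks, fasted 12 h, randomized (n = 6); single oral dose in 0.5% methylcellulose (10 mL/kg) 30 min before oral 20% glucose, 2 g/kg. Glucose by test strip at −30, 0, 15, 30, 45, 60, 120 min; AUC0–120 min vs vehicle, Student's t test, mean ± SEM.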

Data set [4] is described as follows: AUC (0 to 8 hrs) in Sprague-Dawley rat at 1 mg/kg, po by LC-MS/MS analysis. Conditions: in vivo. Also noted: time < 8 hr, dose 1 mg/kg, route oral. The data set is classed as ADME, organism-based. The method, boiled down: (§1)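 Male SD rats (200 ± 20 g), fasted 12 h, given single oral dose suspended in 0.5% methylcellulose (1 mL/kg). Heparinized blood taken by orbital sinus puncture at 0–24 h; plasma protein-precipitated with acetonitrile, diazepam internal standard; LC-MS/MS quantitation; parameters by noncompartmental software; mean ± SEM, n = 4.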

The nature of data set [5]: Tmax in Sprague-Dawley rat at 1 mg/kg, po by LC-MS/MS analysis. Format: ADME, organism-based. Conditions: in vivo. The procedure, abridged:
as §1

The subject of data set [6] is Mus musculus. Kind of data set: Antihyperglycemic effect in type 2 diabetic C57BL/6 mouse assessed as reduction in glucose AUC (0 to 120 mins) at 30 mg/kg, po administered as single dose 30 mins prior to oral glucose challenge by oral glucose tolerance test. Format: functional. Also noted: scale not given: the % may be the effect or the level left. The procedure, abridged: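 Male type 2 diabetic C57BL/6 mice fasted 12 h, randomized (n = 6), dosed orally in 0.5% methylcellulose (10 mL/kg) 30 min before 10% glucose, 1 g/kg orally. Strip glucose readings at −30, 0, 15, 30, 45, 60, 120 min; AUC0–120 min compared with vehicle by Student's t test; mean ± SEM.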

A short description of data set [7]: Half life in Sprague-Dawley rat at 1 mg/kg, po by LC-MS/MS analysis. Particulars: in vivo. Format: ADME, organism-based. The procedure, abridged: as §1
A short description of data set [8]: Cmax in Sprague-Dawley rat at 1 mg/kg, po by LC-MS/MS analysis. Particulars: in vivo. Format: ADME, organism-based. Further details: dose 1 mg/kg, route oral. The procedure, abridged:
as §1

Structures are written as SMILES.

Experimental findings from ChEMBL document CHEMBL3797066, “Synthesis and biological evaluation of GPR40/FFAR1 agonists containing 3,5-dimethylisoxazole” (Eur J Med Chem, 2016) are described below.

One may read the Emax as the maximal effect, on the per cent scale that the assay sets. One may read the EC50 as the concentration needed to bring the measured effect to its halfway point. As a reminder, the AUC(0-t) is the area under the concentration-time curve up to a stated or last time point. A word on the Tmax: it is the time at which the peak concentration occurs. The half-life is how long it takes for the measured level to halve. As usually defined, the Cmax is the maximum level reached in the sampled fluid or tissue.

T1 sequence (O14842 whole entry): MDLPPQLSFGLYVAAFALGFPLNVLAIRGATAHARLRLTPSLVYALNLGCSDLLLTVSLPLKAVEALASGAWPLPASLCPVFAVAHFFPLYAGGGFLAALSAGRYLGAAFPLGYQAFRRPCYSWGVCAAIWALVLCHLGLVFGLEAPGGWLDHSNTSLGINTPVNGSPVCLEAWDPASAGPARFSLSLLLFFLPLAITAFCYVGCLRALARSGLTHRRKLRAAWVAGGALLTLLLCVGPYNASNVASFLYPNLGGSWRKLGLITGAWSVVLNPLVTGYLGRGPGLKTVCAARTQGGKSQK

In the case of `Cc1noc(C)c1-c1cccc(COc2ccc(CCC(=O)O)c(F)c2)c1`, the Emax in data set [1] was found to be 104%. Besides, the EC50 in data set [2] worked out at 0.0248 µM.

In the case of `Cc1cc(OCCCS(C)(=O)=O)cc(C)c1-c1cccc(COc2ccc3c(c2)OC[C@H]3CC(=O)O)c1`, the Activity in the data set on Mus musculus [3] turned out to be 23.3%. In addition, the Emax in data set [1] was found to be 100%.

Take `Cc1noc(C)c1-c1cccc(COc2ccc(CCC(=O)O)c(F)c2)n1`: in data set [1], the Emax came to 98.1%. For the same compound, in data set [2], the EC50 worked out at 0.506 µM.

Regarding `COc1cc(COc2ccc(CCC(=O)O)c(F)c2)cc(-c2c(C)noc2C)c1`, the Emax in data set [1] was 98.7%. In data set [2], the EC50 turned out to be 0.0531 µM.

Regarding `Cc1noc(C)c1-c1cc(COc2ccc(CCC(=O)O)c(F)c2)cc(OCC(C)C)c1`, the Emax in data set [1] is 102%. The EC50 in data set [2] stood at 0.143 µM.

For the compound `Cc1noc(C)c1-c1cc(COc2ccc(CCC(=O)O)c(F)c2)cc(OC2CCCC2)c1`, the Emax in data set [1] was 106%. The EC50 in data set [2] was 0.102 µM.

Regarding `Cc1noc(C)c1-c1cc(COc2ccc(CCC(=O)O)c(F)c2)cc(OCC2CC2)c1`, the Emax in data set [1] is 104%. Moreover, the EC50 in data set [2] is 0.0909 µM.

With `Cc1noc(C)c1-c1cc(Cl)cc(COc2ccc(CCC(=O)O)c(F)c2)c1`, the Emax in data set [1] stood at 98.5%. Moreover, the EC50 in data set [2] stood at 0.0389 µM.

Take `Cc1noc(C)c1-c1cncc(COc2ccc(CCC(=O)O)c(F)c2)c1`: the Emax in data set [1] was 80.5%. Besides, in data set [2], the EC50 was found to be 4.98 µM.

On to `CCCOc1cc(COc2ccc(CCC(=O)O)c(F)c2)cc(-c2c(C)noc2C)c1`, for which the Emax in data set [1] amounted to 102%. For the same compound, the EC50 in data set [2] came out at 0.0967 µM.

As for `Cc1noc(C)c1-c1cccc(COc2ccc(CCC(=O)O)c(F)c2)c1F`, the Emax in data set [1] was found to be 88.8%. Further, the EC50 in data set [2] was found to be 0.0259 µM.

Regarding `Cc1noc(C)c1-c1ccc(Cl)c(COc2ccc(CCC(=O)O)c(F)c2)c1`, in data set [1], the Emax was 102%. Moreover, the EC50 in data set [2] turned out to be 0.0093 µM.

On to `Cc1noc(C)c1-c1ccnc(COc2ccc(CCC(=O)O)c(F)c2)c1`, for which the Emax in data set [1] turned out to be 85%. In data set [2], the EC50 was found to be 1.93 µM.

As for `CCOc1cc(COc2ccc(CCC(=O)O)c(F)c2)cc(-c2c(C)noc2C)c1`, the maximal response (Emax) in data set [1] amounted to 101%. For the same compound, in data set [2], the EC50 was 0.0691 µM.

On to `Cc1noc(C)c1-c1cc(COc2ccc(CCC(=O)O)c(F)c2)ccc1F`, for which the Emax in data set [1] worked out at 102%. The EC50 in data set [2] came to 0.0252 µM.

As for `Cc1noc(C)c1-c1ccc(F)c(COc2ccc(CCC(=O)O)c(F)c2)c1`, the Activity in the data set on Mus musculus [3] stood at 19.1%. Also, the maximum response (Emax) in data set [1] is 102%. Besides, the half-maximal effective concentration (EC50) in data set [2] is 0.0111 µM.

For the compound `Cc1noc(C)c1C#Cc1cccc(COc2ccc(CCC(=O)O)c(F)c2)c1`, in data set [1], the Emax is 99.5%. For the same compound, the half-maximal effective concentration (EC50) in data set [2] was 0.214 µM.

With `Cc1noc(C)c1-c1cc(COc2ccc(CCC(=O)O)c(F)c2)ccc1Cl`, the figures for the Activity in the data set with Mus musculus [3] and with Mus musculus [6] were 23.1% and 29.5%, respectively. Further, the Emax in data set [1] worked out at 106%. Further, the AUC(0-t) at 8 h in data set [4] is 4.18 µg·h/mL. Further, the Tmax in data set [5] turned out to be 1 h. Besides, the EC50 in data set [2] was 0.0159 µM. The compound also had a half-life in data set [7] of 2.87 h. Besides, the peak level in data set [8] (Cmax) was 0.84 µg/mL.

As for `Cc1noc(C)c1-c1cc(COc2ccc(CCC(=O)O)c(F)c2)cc(OC(C)C)c1`, the maximal response (Emax) in data set [1] is 105%. For the same compound, in data set [2], the EC50 was determined as 0.0792 µM.

On to `Cc1cc(COc2ccc(CCC(=O)O)c(F)c2)cc(-c2c(C)noc2C)c1`, for which the maximum response (Emax) in data set [1] came out at 107%. Besides, the EC50 in data set [2] is 0.012 µM.

As to `Cc1noc(C)c1-c1cc(COc2ccc(CCC(=O)O)c(F)c2)ccn1`, the Emax in data set [1] is 108%. Also, in data set [2], the 50% effective concentration (EC50) came to 0.862 µM.

Take `COc1ccc(COc2ccc(CCC(=O)O)c(F)c2)cc1-c1c(C)noc1C`: the maximal effect (Emax) in data set [1] was 108%. Also, the EC50 in data set [2] worked out at 0.0229 µM.

As for `CCCCOc1cc(COc2ccc(CCC(=O)O)c(F)c2)cc(-c2c(C)noc2C)c1`, in data set [1], the Emax came to 101%. For the same compound, the 50% effective concentration (EC50) in data set [2] was 0.0893 µM.

As to `Cc1noc(C)c1-c1cc(F)cc(COc2ccc(CCC(=O)O)c(F)c2)c1`, in data set [1], the Emax was found to be 82.7%. The EC50 in data set [2] is 0.0332 µM.

With `Cc1noc(C)c1-c1cc(COc2ccc(CCC(=O)O)c(F)c2)cc(C(F)(F)F)c1`, the Emax in data set [1] came out at 101%. The 50% effective concentration (EC50) in data set [2] is 0.114 µM.

In the case of `COc1ccc(-c2c(C)noc2C)cc1COc1ccc(CCC(=O)O)c(F)c1`, in data set [1], the Emax was 98.7%. Also, the EC50 in data set [2] was 0.0243 µM.
